In ChEMBL document CHEMBL1132217, “Syntheses of biotinylated alpha-galactosylceramides and their effects on the immune system and CD1 molecules” (1999):

Tests used:
Type in all cases: functional
Mus musculus [1] = species on record: Mus musculus; assay: [3H]TdR uptake measured by spleen cell proliferation assay by adding compound dose of 100 ng/mL
Procedure, shortened: (§1)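 Spleens from female C57BL/6 mice dissociated in RPMI 1640, red cells lysed with Tris NH4Cl, washed three times in PBS. Cells (2.5 × 10^5/well, 10% FCS RPMI 1640) cultured with sample or DMSO vehicle (0.001–0.1%) for 18 h at 37 °C, 5% CO2; [3H]TdR 0.5 μCi/well added, uptake counted by liquid scintillation 8 h later. Mean ± S.D.; p < 0.05 vs vehicle.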

Mus musculus [2] = species on record: Mus musculus; assay: [3H]-TdR uptake measured by spleen cell proliferation assay by adding compound dose of 1 ng/mL; procedure, shortened: as §1
Mus musculus [3] = species on record: Mus musculus; assay: [3H]TdR uptake measured by spleen cell proliferation assay by adding compound dose of 10 ng/mL; procedure, shortened: as §1

CCCCCCCCCCCCCCC[C@@H](O)[C@H](CO[C@H]1O[C@@H](CO)[C@H](O)[C@H](O)[C@@H]1O)NC(=O)CCCCCCCCCCNC(=O)CCCCCNC(=O)CCCC[C@@H]1SC[C@@H]2NC(=O)N[C@@H]21
Incorporation (Mus musculus [1]): 14588 c.p.m.
Incorporation (Mus musculus [2]): 4628 c.p.m.
Incorporation (Mus musculus [3]): 8665 c.p.m.

CCCCCCCCCCCCCCCC[C@H](CO[C@H]1O[C@@H](CO)[C@H](O)[C@H](O)[C@@H]1O)NC(=O)CCCCCCCCCCNC(=O)CCCCCNC(=O)CCCC[C@@H]1SC[C@@H]2NC(=O)N[C@@H]21
Incorporation (Mus musculus [1]): 9427 c.p.m.
Incorporation (Mus musculus [2]): 4803 c.p.m.
Incorporation (Mus musculus [3]): 5330 c.p.m.

CCCCCCCCCCCCCC[C@@H](O)[C@@H](O)[C@H](CO[C@H]1O[C@@H](CO)[C@H](O)[C@H](O)[C@@H]1O)NC(=O)CCCCCCCCCCNC(=O)CCCCCNC(=O)CCCC[C@@H]1SC[C@@H]2NC(=O)N[C@@H]21 (stereo in doubt; form 1)
Incorporation (Mus musculus [1]): 5463 c.p.m.
Incorporation (Mus musculus [2]): 4811 c.p.m.
Incorporation (Mus musculus [3]): 4833 c.p.m.

CCCCCCCCCCCCCCCCCCCCCCCCCC(=O)N[C@@H](CO[C@H]1O[C@H](CO)[C@H](O)[C@H](O)[C@H]1O)[C@H](O)[C@H](O)CCCCCCCCCCCCCC [RGI-7000]
Incorporation (Mus musculus [1]): 17636 c.p.m.
Incorporation (Mus musculus [2]): 13499 c.p.m.
Incorporation (Mus musculus [3]): 17438 c.p.m.
